The results in this text go back to ChEMBL document CHEMBL4411336, “2-Aminothiazole Derivatives as Selective Allosteric Modulators of the Protein Kinase CK2. 2. Structure-Based Optimization and Investigation of Effects Specific to the Allosteric Mode of Action” (J Med Chem, 2019).

Active and inactive are the calls of the source. No cut-off for these calls is given here.

For data set [1], the target named is T1, Casein kinase II subunit alpha (Homo sapiens, UniProt P68400). Description: Inhibition of recombinant human GST-tagged CK2alpha in presence of ATP by radiometric kinase assay.
Target sequence in this assay (P68400 whole entry, canonical isoform): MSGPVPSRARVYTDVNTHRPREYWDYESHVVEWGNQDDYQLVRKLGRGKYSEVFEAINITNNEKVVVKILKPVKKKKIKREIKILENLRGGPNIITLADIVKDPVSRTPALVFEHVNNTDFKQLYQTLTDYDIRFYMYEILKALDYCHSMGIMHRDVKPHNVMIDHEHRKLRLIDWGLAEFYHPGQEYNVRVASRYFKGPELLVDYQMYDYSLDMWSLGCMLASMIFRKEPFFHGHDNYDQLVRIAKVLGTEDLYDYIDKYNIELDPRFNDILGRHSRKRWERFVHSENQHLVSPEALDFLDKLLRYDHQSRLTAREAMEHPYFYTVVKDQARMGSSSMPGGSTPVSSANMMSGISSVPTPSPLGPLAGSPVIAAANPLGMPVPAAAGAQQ
Data set [2] has as its target Casein kinase I isoform gamma-1 (Homo sapiens) (UniProt Q9HCP0). The experiment in a line: Inhibition of recombinant full length human GST-tagged CK1gamma1 expressed in baculovirus expression system assessed as reduction in enzyme activity at 5 uM in presence of ATP relative to control.
The target of data set [3] is Activin receptor type-1 (Homo sapiens) (UniProt Q04771). The experiment in a line: Inhibition of recombinant human catalytic GST-tagged ACVR1 expressed in baculovirus expression system assessed as reduction in enzyme activity at 5 uM in presence of ATP relative to control.
Data set [4] has as its target Dual specificity protein kinase CLK1 (Homo sapiens) (UniProt P49759). As to conditions: 5 uM.
Data set [5] addresses Serine/threonine-protein kinase pim-1 (Homo sapiens) (UniProt P11309). Description: Inhibition of recombinant full length human His-tagged PIM1 expressed in baculovirus expression system assessed as reduction in enzyme activity at 5 uM in presence of ATP relative to control.
Data set [6] deals with 786-0. The experiment in a line: cells. As to conditions: Homo sapiens, 786-0, 24 h.
Data set [7] addresses Dual specificity protein kinase CLK4 (Homo sapiens) (UniProt Q9HAZ1). The experiment in a line: Inhibition of recombinant full length human GST-tagged CLK4 expressed in baculovirus expression system assessed as reduction in enzyme activity at 5 uM in presence of ATP relative to control.
Data set [8] has as its system 786-0. The experiment in a line: Growth inhibition of human 786-0 cells after 24 hrs by MTT assay. The conditions noted are these: 786-0, 24 h. The class given is functional. In short, it runs like this: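 786-O grown in RPMI 1640 with 10% FCS, pen/strep, 37 °C, 5% CO2; assays in medium with 0.1% or 0.5% serum. Cells seeded at 1 × 10^4/well, next day given fresh medium with inhibitor at various concentrations, DMSO (0.25%) control, 24 h. MTT 2 h at 37 °C, SDS/HCl solubilization 4 h, absorbance 570 nm. GI50 by linear interpolation on log[c] scale; at least two independent experiments.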
(Tetrazolium dyes change colour on reduction, which living cells bring about.)

Another data set is filed under the species Homo sapiens. Description: Inhibition of human PI3K assessed as reduction in enzyme activity at 5 uM in presence of ATP relative to control.
The target in data set [9] is Serine/threonine-protein kinase Chk2 (Homo sapiens) (UniProt O96017). As to conditions: 5 uM.
In data set [10] the test system is 786-0. Description: cells. As to conditions: Homo sapiens, 786-0, 24 h. This is another data set of the same source.
The test system of the next data set is NCI-H1299. The experiment in a line: Growth inhibition of human H1299 cells after 24 hrs by MTT assay. The class given is functional. As to conditions: NCI-H1299, 24 h.
The target of data set [11] is Tyrosine-protein kinase ABL1 (Homo sapiens) (UniProt P00519). The conditions noted are these: 5 uM.
A short description of data set [12]: Growth inhibition of human MCF10A cells after 24 hrs by MTT assay. The class given is cell-based, MCF-10A.
Data set [13] deals with Glycogen synthase kinase-3 beta (Homo sapiens) (UniProt P49841). The experiment in a line: Inhibition of recombinant full length human His-tagged GSK3beta expressed in baculovirus expression system assessed as reduction in enzyme activity at 5 uM in presence of ATP relative to control.
The next data set concerns PC-3. The experiment in a line: Growth inhibition of human PC3 cells after 24 hrs by MTT assay. It counts as functional. As to conditions: PC-3, 24 h.
The target in data set [14] is Serine/threonine-protein kinase pim-1 (Homo sapiens) (UniProt P11309). Description: Inhibition of human PIM1 assessed as reduction in enzyme activity at 5 uM in presence of ATP relative to control. Set-up: scale not given: the % may be the effect or the level left.
A further data set concerns DU-145. Description: Growth inhibition of human DU145 cells after 24 hrs by MTT assay. The class given is functional. As to conditions: DU-145, 24 h.
Data set [15] concerns the target Cyclin-dependent kinase 1/cyclin B1 (Homo sapiens) (UniProt P06493+P14635). As to conditions: 5 uM.
The target of data set [16] is Aurora kinase B (Homo sapiens) (UniProt Q96GD4). Description: Inhibition of recombinant full length human His-tagged AURKB expressed in baculovirus expression system assessed as reduction in enzyme activity at 5 uM in presence of ATP relative to control.
Data set [17] in a line: Growth inhibition of human RPTEC cells after 24 hrs by MTT assay. It counts as cell-based.
In data set [18] the target is Receptor tyrosine-protein kinase erbB-2 (Homo sapiens) (UniProt P04626). The experiment in a line: Inhibition of human His-tagged ERBB2 expressed in baculovirus expression system assessed as reduction in enzyme activity at 5 uM in presence of ATP relative to control. Also on record: scale not given: the % may be the effect or the level left.
The subject of a further data set is U138-MG. Description: Growth inhibition of human U138MG cells after 24 hrs by MTT assay. It counts as functional.
The target of data set [19] is Dual specificity protein kinase CLK2 (Homo sapiens) (UniProt P49760). As to conditions: 5 uM.
Data set [20] deals with Epidermal growth factor receptor (Homo sapiens) (UniProt P00533). The experiment in a line: Inhibition of human EGFR assessed as reduction in enzyme activity at 5 uM in presence of ATP relative to control. Also on record: scale not given: the % may be the effect or the level left.
For data set [21], the system named is 786-0. Description: Growth inhibition of human 786-0 cells at 25 uM after 24 hrs by MTT assay relative to control. It counts as functional. As to conditions: 786-0, 24 h, read-out: GI.
The target in data set [22] is T1, Casein kinase II subunit alpha. As to conditions: HeLa, 40 uM.

Chain of Serine/threonine-protein kinase pim-1 (Homo sapiens) (P11309 whole entry, looked up): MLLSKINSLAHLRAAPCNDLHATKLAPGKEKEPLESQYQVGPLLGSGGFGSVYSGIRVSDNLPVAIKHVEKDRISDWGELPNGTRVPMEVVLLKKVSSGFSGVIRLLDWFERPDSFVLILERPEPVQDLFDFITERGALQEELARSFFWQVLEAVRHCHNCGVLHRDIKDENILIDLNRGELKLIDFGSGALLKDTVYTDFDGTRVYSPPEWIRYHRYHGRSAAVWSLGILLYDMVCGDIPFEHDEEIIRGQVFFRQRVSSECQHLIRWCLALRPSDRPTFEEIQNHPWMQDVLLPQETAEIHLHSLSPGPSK
Chain of Receptor tyrosine-protein kinase erbB-2 (Homo sapiens) (P04626 whole entry): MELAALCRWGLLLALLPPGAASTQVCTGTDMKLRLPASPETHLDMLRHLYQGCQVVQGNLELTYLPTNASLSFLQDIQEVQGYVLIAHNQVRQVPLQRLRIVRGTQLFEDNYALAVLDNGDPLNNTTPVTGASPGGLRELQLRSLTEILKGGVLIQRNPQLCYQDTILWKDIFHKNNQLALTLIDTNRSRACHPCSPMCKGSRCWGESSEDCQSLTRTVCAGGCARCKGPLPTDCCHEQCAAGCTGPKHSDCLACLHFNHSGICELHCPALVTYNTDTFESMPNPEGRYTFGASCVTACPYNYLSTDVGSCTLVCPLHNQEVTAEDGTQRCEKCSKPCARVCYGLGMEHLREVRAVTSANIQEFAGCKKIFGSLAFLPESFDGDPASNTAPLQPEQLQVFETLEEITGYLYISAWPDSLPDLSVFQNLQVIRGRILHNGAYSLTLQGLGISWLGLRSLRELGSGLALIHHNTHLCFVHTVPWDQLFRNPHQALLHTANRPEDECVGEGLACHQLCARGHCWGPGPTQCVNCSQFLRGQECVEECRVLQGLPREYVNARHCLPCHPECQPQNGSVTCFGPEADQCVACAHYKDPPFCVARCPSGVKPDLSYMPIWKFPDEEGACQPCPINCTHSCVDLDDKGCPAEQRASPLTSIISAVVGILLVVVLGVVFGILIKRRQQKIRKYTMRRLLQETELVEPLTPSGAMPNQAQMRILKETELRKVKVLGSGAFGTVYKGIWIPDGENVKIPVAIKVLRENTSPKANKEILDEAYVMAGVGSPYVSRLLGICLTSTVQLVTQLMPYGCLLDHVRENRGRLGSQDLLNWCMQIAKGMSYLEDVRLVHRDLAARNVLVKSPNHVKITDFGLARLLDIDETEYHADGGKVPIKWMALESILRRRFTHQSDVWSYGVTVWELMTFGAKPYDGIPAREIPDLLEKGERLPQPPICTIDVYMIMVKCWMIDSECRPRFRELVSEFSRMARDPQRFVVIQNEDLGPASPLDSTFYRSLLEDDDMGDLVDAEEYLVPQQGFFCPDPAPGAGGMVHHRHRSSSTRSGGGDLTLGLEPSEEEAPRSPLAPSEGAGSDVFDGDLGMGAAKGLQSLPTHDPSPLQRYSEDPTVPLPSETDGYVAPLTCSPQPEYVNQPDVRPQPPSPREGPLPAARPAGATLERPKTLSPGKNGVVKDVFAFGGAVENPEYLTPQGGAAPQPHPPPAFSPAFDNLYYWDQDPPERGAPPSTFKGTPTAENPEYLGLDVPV
Chain of Serine/threonine-protein kinase Chk2 (Homo sapiens) (O96017 whole entry): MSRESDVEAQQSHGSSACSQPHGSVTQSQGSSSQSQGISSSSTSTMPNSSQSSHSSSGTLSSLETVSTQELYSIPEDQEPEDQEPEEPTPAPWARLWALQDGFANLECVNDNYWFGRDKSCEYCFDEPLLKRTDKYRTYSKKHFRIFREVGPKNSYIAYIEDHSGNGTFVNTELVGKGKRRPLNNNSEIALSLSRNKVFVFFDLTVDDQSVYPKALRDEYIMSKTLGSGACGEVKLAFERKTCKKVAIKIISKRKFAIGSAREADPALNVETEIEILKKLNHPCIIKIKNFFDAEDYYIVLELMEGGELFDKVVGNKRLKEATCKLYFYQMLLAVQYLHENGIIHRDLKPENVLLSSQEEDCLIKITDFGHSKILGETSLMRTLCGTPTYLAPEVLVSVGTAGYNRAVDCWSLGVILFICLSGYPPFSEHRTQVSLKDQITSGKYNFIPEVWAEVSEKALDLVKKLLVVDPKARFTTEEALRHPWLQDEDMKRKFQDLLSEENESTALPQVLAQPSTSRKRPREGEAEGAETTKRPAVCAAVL
Chain of Dual specificity protein kinase CLK1 (Homo sapiens) (P49759 whole entry, looked up): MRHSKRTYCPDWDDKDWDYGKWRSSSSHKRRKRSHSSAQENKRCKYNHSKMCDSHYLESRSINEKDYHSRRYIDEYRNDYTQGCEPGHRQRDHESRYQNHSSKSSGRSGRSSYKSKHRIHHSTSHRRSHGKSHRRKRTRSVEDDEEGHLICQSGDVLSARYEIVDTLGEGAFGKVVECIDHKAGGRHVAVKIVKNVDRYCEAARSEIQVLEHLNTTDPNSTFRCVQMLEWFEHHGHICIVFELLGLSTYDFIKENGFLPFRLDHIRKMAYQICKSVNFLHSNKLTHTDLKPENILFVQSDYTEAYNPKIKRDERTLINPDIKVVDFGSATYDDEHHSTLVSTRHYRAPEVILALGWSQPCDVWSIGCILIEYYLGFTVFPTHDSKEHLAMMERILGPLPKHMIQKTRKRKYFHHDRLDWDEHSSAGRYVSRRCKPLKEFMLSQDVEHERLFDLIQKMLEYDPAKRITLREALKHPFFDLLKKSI
Chain of Epidermal growth factor receptor (Homo sapiens) (P00533 whole entry): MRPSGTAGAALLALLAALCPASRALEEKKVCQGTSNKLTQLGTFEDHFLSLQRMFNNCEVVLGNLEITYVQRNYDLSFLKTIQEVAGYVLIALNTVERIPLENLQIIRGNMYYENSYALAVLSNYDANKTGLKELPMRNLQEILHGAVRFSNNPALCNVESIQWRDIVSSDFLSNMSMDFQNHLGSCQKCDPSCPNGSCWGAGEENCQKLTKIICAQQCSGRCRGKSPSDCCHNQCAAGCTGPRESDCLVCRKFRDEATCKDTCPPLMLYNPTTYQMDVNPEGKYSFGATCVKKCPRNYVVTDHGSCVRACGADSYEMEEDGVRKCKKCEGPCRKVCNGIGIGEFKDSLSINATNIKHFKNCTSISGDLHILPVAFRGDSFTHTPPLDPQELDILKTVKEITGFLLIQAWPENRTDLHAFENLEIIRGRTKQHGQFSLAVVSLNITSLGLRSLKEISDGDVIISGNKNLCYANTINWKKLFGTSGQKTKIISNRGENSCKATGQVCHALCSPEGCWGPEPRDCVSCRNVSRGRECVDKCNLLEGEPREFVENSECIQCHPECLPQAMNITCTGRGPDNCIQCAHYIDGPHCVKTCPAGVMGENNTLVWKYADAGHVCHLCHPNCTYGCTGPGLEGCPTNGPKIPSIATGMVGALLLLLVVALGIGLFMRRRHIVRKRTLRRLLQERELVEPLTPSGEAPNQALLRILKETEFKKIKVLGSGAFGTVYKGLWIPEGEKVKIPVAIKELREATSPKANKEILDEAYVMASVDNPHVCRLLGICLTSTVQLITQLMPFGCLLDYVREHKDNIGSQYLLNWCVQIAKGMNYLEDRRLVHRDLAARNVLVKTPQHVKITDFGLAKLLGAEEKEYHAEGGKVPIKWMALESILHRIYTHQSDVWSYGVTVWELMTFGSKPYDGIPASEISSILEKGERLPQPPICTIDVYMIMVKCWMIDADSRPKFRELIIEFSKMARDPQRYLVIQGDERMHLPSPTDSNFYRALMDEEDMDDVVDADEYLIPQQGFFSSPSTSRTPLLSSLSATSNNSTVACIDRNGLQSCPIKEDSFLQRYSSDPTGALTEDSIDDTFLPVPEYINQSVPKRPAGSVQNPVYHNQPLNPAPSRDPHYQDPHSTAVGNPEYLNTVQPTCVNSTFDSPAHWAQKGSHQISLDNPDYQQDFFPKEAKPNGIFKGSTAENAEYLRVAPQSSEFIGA
Chain of Dual specificity protein kinase CLK4 (Homo sapiens) (Q9HAZ1 whole entry, looked up): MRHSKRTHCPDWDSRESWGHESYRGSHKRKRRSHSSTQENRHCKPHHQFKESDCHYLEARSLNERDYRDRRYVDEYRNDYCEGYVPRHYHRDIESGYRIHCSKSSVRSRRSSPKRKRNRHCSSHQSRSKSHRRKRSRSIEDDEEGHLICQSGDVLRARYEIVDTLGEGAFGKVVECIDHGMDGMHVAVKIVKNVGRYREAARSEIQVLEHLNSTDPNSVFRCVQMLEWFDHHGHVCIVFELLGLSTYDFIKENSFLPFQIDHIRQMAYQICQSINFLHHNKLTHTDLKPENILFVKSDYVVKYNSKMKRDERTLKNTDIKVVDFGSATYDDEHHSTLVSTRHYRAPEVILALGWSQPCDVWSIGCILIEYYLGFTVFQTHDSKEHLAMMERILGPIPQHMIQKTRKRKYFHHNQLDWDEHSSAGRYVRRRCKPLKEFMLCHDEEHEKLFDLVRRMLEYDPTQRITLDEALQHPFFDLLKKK
Chain of Aurora kinase B (Homo sapiens) (Q96GD4 whole entry): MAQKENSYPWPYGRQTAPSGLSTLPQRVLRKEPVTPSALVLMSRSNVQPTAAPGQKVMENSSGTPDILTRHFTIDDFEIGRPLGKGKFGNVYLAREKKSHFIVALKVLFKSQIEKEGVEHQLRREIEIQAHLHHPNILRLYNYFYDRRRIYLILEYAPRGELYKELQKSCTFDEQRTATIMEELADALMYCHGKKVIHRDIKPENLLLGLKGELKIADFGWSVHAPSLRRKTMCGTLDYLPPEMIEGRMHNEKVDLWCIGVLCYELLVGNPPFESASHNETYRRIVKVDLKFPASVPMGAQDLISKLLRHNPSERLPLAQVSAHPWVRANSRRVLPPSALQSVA

With `O=[N+]([O-])c1cccc(-c2csc(Nc3ccccc3)n2)c1`, the IC50 – broadly, the midpoint of a concentration-inhibition curve – in data set [1] is over 25 µM.

On to `O=C(O)c1ccc(Nc2nc(-c3ccc4ccccc4c3)cs2)cc1O`, for which the inhibition (commonly how much of the control response was suppressed) in [2] was 32%; in data set [3], 0%; in data set [4], 20 to 30%; in data set [5], 60%; in data set [7], 23%; in the data set filed under Homo sapiens it was 53%. The inhibition in [9] was 20 to 30%; in [11], 20 to 30%; in data set [13], 41%; in data set [15], 20 to 30%; in [16], 62%; in data set [19], 20 to 30%. In addition, the concentration giving a half-maximal response (EC50) (in general, the concentration needed to bring the measured effect to its halfway point) with 786-0 [6] turned out to be 4.9 µM; with 786-0 [10] it was 4.6 µM. The GI50 (in general, the concentration giving 50% growth inhibition) in the data set with 786-0 [8] came out at 5 µM; in the data set on NCI-H1299, 9 µM; in the data set on PC-3, 7 µM; in the data set with DU-145 it was 20 µM; in the data set on U138-MG, 13 µM. Moreover, the GI50 at 24 h in data set [12] amounted to 10 µM; in [17], 27 µM. Moreover, the Activity in data set [14] turned out to be 60%; in data set [18] it was 70%; in data set [20], 21%. Further, the inhibition of growth at 25 µM with 786-0 [21] was 87%.

Regarding `c1ccc(Nc2nc(-c3ccc4ccccc4c3)cs2)cc1`, the IC50 in data set [1] was over 50 µM.

In the case of `N#Cc1ccc(Nc2nc(-c3ccc4ccccc4c3)cs2)cc1`, the IC50 in data set [1] was over 50 µM.

As to `CC(=O)OCOC(=O)c1ccc(Nc2nc(-c3ccc4ccccc4c3)cs2)cc1`, in the data set with 786-0 [21], the inhibition of growth at 25 µM is 45%.

In the case of `Cc1ccc(S(=O)(=O)NC(=O)c2ccc(Nc3nc(-c4ccc5ccccc5c4)cs3)cc2)cc1`, in the data set with 786-0 [21], the inhibition of growth at 25 µM came out at 87%.

Turning to `O=C(O)Cc1ccc(Nc2nc(-c3cccc([N+](=O)[O-])c3)cs2)cc1`, the IC50 in data set [1] is over 50 µM.

Turning to `CC(C)(C)c1csc(Nc2ccc(C(=O)O)cc2)n1`, in data set [1], the IC50 was over 50 µM.

As to `CC(=O)OCOC(=O)c1ccc(Nc2nc(-c3cccc([N+](=O)[O-])c3)cs2)cc1`, the inhibition of growth at 25 µM in the data set on 786-0 [21] was 42%.

On to `CC(=O)OCOC(=O)c1ccc(Nc2nc(-c3ccsc3)cs2)cc1`, for which the inhibition of growth at 25 µM with 786-0 [21] was 48%.

In the case of `COC(=O)c1ccc(Nc2nc(-c3cccc([N+](=O)[O-])c3)cs2)cc1`, the IC50 in data set [1] is over 25 µM.

`O=C(O)c1ccc(Nc2nc(-c3ccc(O)cc3O)cs2)cc1`: in data set [1], the IC50 is 7 µM.

On to `O=C(O)c1ccc(Nc2nc(-c3cccc(Br)c3)cs2)cc1`, for which, in the data set with 786-0 [8], halving of growth (GI50) required 25 µM. The inhibition entry in [22] was “Active”.

With `CS(=O)(=O)NC(=O)c1ccc(Nc2nc(-c3ccc4ccccc4c3)cs2)cc1`, in the data set on 786-0 [21], the inhibition of growth at 25 µM came out at 23%.
